Assay outcomes from PubChem BioAssay.
Most compounds without a hit are left out; they make up all but 1.8% or so of the library.
APJ ag: APJ receptor agonism. hit rate 0.11% among 330,000. CHO-K1 APJ PathHunter beta-arrestin, luminescence; 0% DMSO wells, 100% apelin. activation, % at 20 µM;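 active means activation more than six SD over the plate average, tested at 20 µM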
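assay system = CHO-K1 APJ beta-arrestin complementation cell line | input = cell density 1000 per well | dosing = compound 20 µM once, DMSO 1% | timing = compound 90 min 25 °C, reagent 1 h | measured by = luminescence from split beta-galactosidase complementation, Galacton Star/Emerald II substrate | read-out basis = APJ agonist activity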
CCR6 antagonist: CCR6 (human) receptor antagonism. inhibition, % at 20 µM. hit rate 0.49% among 340,000. CHO-K1 CCR6 PathHunter beta-arrestin, luminescence, CCL20-stimulated. AID 493098;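 active means compounds whose inhibition of the agonist-driven luminescence signal at 20 µM reaches about 50%, limit read from the data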;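 further: cells stimulated with CCL20 at 14 nM final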
EBI2 antag: EBI2 (human) antagonism; P32249; EBI2 beta-arrestin recruitment, luminescence, 7a,25-OHC stimulated; inhibition, % at 5 µM; hit rate 0.81% among 360,000; in the data active means inhibition above about 38%;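 further: enzyme fragment complementation signal reports receptor beta-arrestin coupling in cells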
B2AR ag: agonists of human beta-2 adrenergic receptor inducing internalization | AID 504454 | Am2.2-beta2AR cells, FAP receptor internalization, flow cytometry | response, % (no concentration beside the values) | hit rate 0.43% among 340,000 | P07550;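 active means response above a set limit, near 3 SD of response in nonfluorescent compounds, cut at about 42% in these data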
CXCR6 block: CXCR6 (human) receptor inhibition. CHO-K1 PathHunter CXCR6 beta-arrestin, luminescence. inhibition, % at 20 µM. AID 602244. hit rate 0.36% among 360,000; in the data active means inhibition above about 34%, passing the limit was not always enough;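 further: antagonist mode with CXCL16 agonist at 10 nM final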
Target sequence (O00574 whole entry, looked up): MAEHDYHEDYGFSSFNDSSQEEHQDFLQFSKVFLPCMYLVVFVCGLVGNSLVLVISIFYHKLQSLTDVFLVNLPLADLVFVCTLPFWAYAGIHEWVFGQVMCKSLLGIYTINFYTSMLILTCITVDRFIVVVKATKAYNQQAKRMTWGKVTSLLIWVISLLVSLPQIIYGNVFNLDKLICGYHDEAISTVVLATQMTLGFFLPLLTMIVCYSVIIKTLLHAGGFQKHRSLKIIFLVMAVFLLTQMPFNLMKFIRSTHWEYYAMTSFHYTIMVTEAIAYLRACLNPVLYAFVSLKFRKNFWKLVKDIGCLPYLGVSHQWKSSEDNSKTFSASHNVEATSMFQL
APJ antag: blocks the human apelin receptor APJ; P35414; CHO-K1 APJ beta-arrestin complementation, luminescence; inhibition, % at 20 µM; hit rate 0.32% among 330,000; AID 2521;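 active means inhibition above about 40% at 20 µM, limit read from the data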;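 further: cells challenged with 10 nM apelin-13 agonist together with compound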
Numbers stand for hits; . = inactive; / = no result given; ! = a repeat was not active.

SMILES	APJ ag	CCR6 antagonist	EBI2 antag	B2AR ag	CXCR6 block	APJ antag
Cc1nc(NNC(=O)c2ccc([N+](=O)[O-])cc2)cc(-c2ccccc2)n1	.	58	.	.	.	.
COc1ccc(N2C(=O)C(Cl)=C(Oc3cccc(OC)c3)C2=O)cc1	.	97	.	.	.	.
CCN(CC)c1ccc(/C=C2\C(=O)c3ccc(C(=O)O)cc3C2=O)cc1	/	74	.	/	49	/
O=C(N/N=C/c1cc([N+](=O)[O-])ccc1O)NC12CC3CC(CC(C3)C1)C2	.	.	.	.	.	.
CCOc1ccc(NS(=O)(=O)c2cccc(C(=O)N3CCN(C/C=C/c4ccccc4)CC3)c2)cc1	/	.	.	.	.	/
Oc1ccc(CN2CCN(c3ccccc3)CC2)c2cccnc12	.	.	60	.	.	.
O=C1/C(=C/c2ccc(O)cc2)SC(=S)N1Cc1cccnc1	.	.	.	.	.	47
CCCCCCCCCCCCCCCCn1cc[n+](C)c1	.	57!	.	.	.	.
Cc1ccc(NC(=S)NNC(=S)Nc2cccc(C(F)(F)F)c2)cc1	.	.	.	.	.	.
N#Cc1cn(-c2cccc(C(F)(F)F)c2)c(=O)[nH]c1=O	.	.	.	.	.	.
Cc1cccc(N2CCN(S(=O)(=O)c3cccc4nonc34)CC2)c1C	.	.	.	.	.	.
Nc1nc2cc3c(cc2cc1C(=O)NCc1ccc(F)cc1)OCO3	/	/	.	/	.	/
COc1ccc(-n2c(Cc3cccn3C)nnc2SCC(=O)Nc2cccc(NC(C)=O)c2)cc1	.	.	.	.	.	.
Cc1cc(/C=N/n2c(COc3ccccc3C)nc3ccccc3c2=O)c(O)c([N+](=O)[O-])c1	.	59	.	.	.	.
Brc1ccc(-c2nnc3sc(CN4CCc5ccccc5C4)cn23)cc1	/	.	.	.	.	/
Cc1ccc(C(=O)C(c2ccccc2)N2Cc3ccccc3C2=N)cc1 (centres undefined)	.	.	.	81	.	.
CC(=O)COC(=O)C1=NN(c2ccccc2)C(=O)CC1	.	.	.	.	.	.
CC1=NNC(=O)/C1=C\c1cn(-c2ccccc2)nc1-c1ccccc1	/	.	63	82	.	/
Cc1[nH]n(-c2ccccc2)c(=O)c1C=Nc1cccc2cccnc12	.	52	96	.	54	94
Cn1c(=O)c([N+](=O)[O-])c(Cl)c2ccccc21	/	101	.	89	88	/
Cc1ccc(-n2sc3ccccc3c2=O)cc1	.	52	.	.	.	.
CC(SC1=NCCN1S(=O)(=O)c1ccccc1)c1ccccc1 (centres undefined)	.	.	.	.	.	.
O=C(NNC(=S)Nc1ccc(F)cc1)c1cccc([N+](=O)[O-])c1	.	.	.	.	.	.
C/C(Cl)=C\Cn1c(O)c(N=NC(N)=S)c2cc(Br)ccc21	.	55	.	.	.	.
O=C(NCCCCCCNC(=O)OCc1ccccc1)OCc1ccccc1	/	.	.	.	.	/
SMILES	APJ ag	CCR6 antagonist	EBI2 antag	B2AR ag	CXCR6 block	APJ antag
CC(C)(C)c1nnc(N/N=C/c2ccccc2O)n(N)c1=O	.	.	81	.	.	.
COc1ccc(C=C2C=C(C(C)(C)C)C(=O)C(C(C)(C)C)=C2)cc1OC	.	.	.	76	.	.
O=C(NCC(c1ccccc1)N1CCCC1)C1CCN(C(=O)Nc2ccccc2)CC1 (centres undefined)	.	.	.	.	.	.
Cc1nn(CSc2c(F)c(F)c(F)c(F)c2F)c(C)c1[N+](=O)[O-]	.	.	.	.	.	.
Cc1ccc2oc(=O)c3cnn(CC(=O)N4CCCCC4C)c3c2c1 (centres undefined)	.	.	.	.	.	.
CCOC(=O)C1(Cc2ccc(Cl)cc2)CCN(C(=O)CCc2cnccn2)CC1	.	62	.	.	.	.
CSc1nnc(-c2cccc(NC(=S)NN)c2)o1	.	.	.	74	.	.
NS(=O)(=O)c1cccc(C(=O)N2CCCc3ccccc32)c1	/	/	.	/	.	/
Cc1c(C(=O)N2CCOCC2)oc2ccc(S(=O)(=O)N3CCCC3)cc12	.	.	.	.	.	.
Cn1cccc1CC(=O)N/N=C/c1ccc(Cl)cc1	.	.	.	.	.	.
Cc1ccc(-n2[nH]c(C)c(/C=N/c3ccccn3)c2=O)cc1	.	.	.	.	.	.
N#C/C(=C/c1ccc(-c2cccc([N+](=O)[O-])c2)o1)C(=O)Nc1nc(-c2cccs2)cs1	/	69	.	.	.	/
O=[N+]([O-])c1ccc(-n2cccn2)c(-c2nn[nH]n2)c1	.	.	.	.	.	.
C=C1CC2(OC1=O)c1ccccc1CCc1ccccc12	/	68	.	.	45	/
CCOC(=O)c1ccc(S(=O)(=O)N2CCN(CCC#N)CC2)cc1	.	.	.	.	.	.
CC(NO)C(C)(C)NO (centres undefined)	.	58	.	.	.	.
O=C(O)c1cccc(N/N=C(\N=Nc2ccccc2)c2ccccc2)c1	.	.	.	.	.	.
N/C(Cc1ccc(Cl)cc1)=N\OC(=O)c1cccc2ccccc12	.	.	52	.	.	.
CCc1nc2ccc(C(=O)NCCCn3ccnc3)cn2c1N(C)C(=O)COc1ccccc1	/	/	.	/	.	/
c1cc(SC2CCCCC2)cc(-c2nc3cnccn3c2NC2CCCCC2)c1	.	.	.	50	.	.
Clc1ccc2c(N/N=C/c3ccccc3Br)ccnc2c1	.	.	.	42	.	.
CC(C)N1C(=O)/C(=C\c2nc3ccccc3c(=O)n2-c2ccccc2)c2ccccc21	/	.	55	.	.	/
CC(C)CC(=O)/C(=C\c1ccc(Cl)cc1Cl)n1cncn1	/	.	.	47	.	/
Cc1ccc(C(=O)NNC(=O)CCCN2C(=O)/C(=C/c3ccccc3Cl)SC2=S)cc1	.	.	66	.	.	.
CC1CCN(CC(=O)Nc2ccc(N3CCCCCC3)cc2)CC1	.	.	.	.	.	.
Cc1cc(C)c2nc(NCCCNC(=S)NCCCN(C)C)c(C#N)cc2c1	.	.	.	43	.	.
NNC(=O)c1cc(-c2cccs2)nc2ccccc12	.	.	.	.	.	.
